Experimental data taken from ChEMBL document CHEMBL4145448, “Broad activity of diphenyleneiodonium analogues against Mycobacterium tuberculosis, malaria parasites and bacterial pathogens” (Eur J Med Chem, 2018).

Experiments:
[1] = Selectivity index, ratio of CC50 for human HepG2 cells in presence of 1% FBS to MIC for vancomycin-resistant Enterococcus faecium ATCC 700221; format: toxicity; conditions: read-out: Selectivity Index
How it was run: (§1)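 Selectivity index is CC50 (1% FBS) divided by MIC. […] They then got compound at 300 to 0.14 µM (3-fold steps) for 24 h at 37 °C, 5% CO2. Resazurin (10 µM, 2 h) was read at ex/em 560/590 in duplicate wells. For MIC, CLSI broth microdilution was run in CaMHB with ~10^6 cfu/mL inoculum and 0–128 µM compound.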

[2] = Selectivity index, ratio of CC50 for human HepG2 cells in presence of 1% FBS to MIC for Klebsiella pneumoniae isolate M320445; format: toxicity; conditions: read-out: Selectivity Index
[3] = Selectivity index, ratio of CC50 for human HepG2 cells in presence of 1% FBS to MIC for Escherichia coli N2381; format: toxicity; conditions: read-out: Selectivity Index
Acinetobacter baumannii [4] = test: Antibacterial activity against Acinetobacter baumannii isolate 07AC-336 after 18 hrs by broth microdilution method; format: functional; conditions: isolate 07AC-336, 18 h
How it was run: (§2)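 Broth microdilution per CLSI in cation-adjusted Mueller-Hinton broth. 100 µL inoculum (~10^6 cfu/mL in CaMHB) mixed with 100 µL CaMHB containing compound, 0 to 128 µM. Incubated 18 h at 37 °C. MIC taken as the lowest concentration with no visible growth. Polymyxin B served as positive control. Isolates were stored at -80 °C in tryptone soy broth with 20% glycerol.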

[5] = Selectivity index, ratio of CC50 for human HepG2 cells in presence of 1% FBS to MIC for Acinetobacter baumannii isolate 246-01-C; format: toxicity; conditions: read-out: Selectivity Index
[6] = Selectivity index, ratio of CC50 for human HepG2 cells in presence of 1% FBS to MIC for Mycobacterium tuberculosis H37Rv ATCC 25618; format: toxicity; conditions: read-out: Selectivity Index
Escherichia coli = test: Antibacterial activity against Escherichia coli N11281 after 18 hrs by broth microdilution method; format: functional; conditions: N11281, 18 h; how it was run: as §2
Pseudomonas aeruginosa [7] = test: Antibacterial activity against Pseudomonas aeruginosa isolate 912 after 18 hrs by broth microdilution method; format: functional; conditions: isolate 912, 18 h; how it was run: as §2
[8] = Selectivity index, ratio of CC50 for human HepG2 cells in presence of 1% FBS to MIC for Acinetobacter baumannii isolate 07AC-336; format: toxicity; conditions: read-out: Selectivity Index
Acinetobacter baumannii [9] = test: Antibacterial activity against Acinetobacter baumannii ATCC 17978 col10 after 18 hrs by broth microdilution method; format: functional; conditions: ATCC 17978 col10, 18 h; how it was run: as §2
Enterococcus faecium = test: Antibacterial activity against vancomycin-resistant Enterococcus faecium ATCC 700221 after 18 hrs by broth microdilution method; format: functional; conditions: ATCC 700221, 18 h; how it was run: as §2
[10] = Cytotoxicity against human HepG2 cells after 24 hrs in presence of 1% FBS by resazurin dye based assay; format: cell-based
How it was run: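 HepG2 cells seeded at 4000/well in DMEM with 1% FBS and allowed to attach for 24 h at 37 °C, 5% CO2. Compounds added from 300 to 0.14 µM in 3-fold steps and incubated 24 h. 10 µM resazurin added for 2 h, fluorescence read at ex/em 560/590. Percent viability computed relative to untreated and negative controls, duplicate wells.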

Pseudomonas aeruginosa [11] = test: Antibacterial activity against Pseudomonas aeruginosa isolate M146201 after 18 hrs by broth microdilution method; format: functional; conditions: isolate M146201, 18 h; how it was run: as §2
[12] = Selectivity index, ratio of CC50 for human HepG2 cells in presence of 1% FBS to MIC for methicillin-resistant Staphylococcus aureus ATCC 43300; format: toxicity; conditions: read-out: Selectivity Index; how it was run: as §1
[13] = Selectivity index, ratio of CC50 for human HepG2 cells in presence of 1% FBS to IC50 for CQ-sensitive GFP-fused Plasmodium falciparum D10; format: toxicity; conditions: read-out: Ratio IC50
Pseudomonas aeruginosa [14] = test: Antibacterial activity against Pseudomonas aeruginosa QLD PSA 1 after 18 hrs by broth microdilution method; format: functional; conditions: QLD PSA 1, 18 h; how it was run: as §2
[15] = Selectivity index, ratio of CC50 for human HepG2 cells in presence of 1% FBS to MIC for Pseudomonas aeruginosa QLD PSA 1; format: toxicity; conditions: read-out: Selectivity Index; how it was run: as §1
[16] = Selectivity index, ratio of CC50 for human HepG2 cells in presence of 1% FBS to MIC for Pseudomonas aeruginosa isolate M146201; format: toxicity; conditions: read-out: Selectivity Index; how it was run: as §1
[17] = Selectivity index, ratio of CC50 for human HepG2 cells in presence of 1% FBS to MIC for Klebsiella pneumoniae isolate 248-33-D; format: toxicity; conditions: read-out: Selectivity Index
Klebsiella pneumoniae [18] = test: Antibacterial activity against Klebsiella pneumoniae ATCC 13883 after 18 hrs by broth microdilution method; format: functional; conditions: ATCC 13883, 18 h; how it was run: as §2
[19] = Selectivity index, ratio of CC50 for human HepG2 cells in presence of 1% FBS to MIC for Acinetobacter baumannii ATCC 17978; format: toxicity; conditions: read-out: Selectivity Index
[20] = Selectivity index, ratio of CC50 for human HepG2 cells in presence of 1% FBS to MIC for Klebsiella pneumoniae ATCC 13883; format: toxicity; conditions: read-out: Selectivity Index
Staphylococcus aureus [21] = test: Antibacterial activity against methicillin-resistant Staphylococcus aureus ATCC 43300 after 18 hrs by broth microdilution method; format: functional; conditions: ATCC 43300, 18 h; how it was run: as §2
[22] = Selectivity index, ratio of CC50 for human HepG2 cells in presence of 1% FBS to MIC for Pseudomonas aeruginosa isolate 912; format: toxicity; conditions: read-out: Selectivity Index; how it was run: as §1
[23] = tested on: Mycobacterium tuberculosis; test: Antimycobacterial activity against Mycobacterium tuberculosis H37Rv ATCC 25618 after 7 days by resazurin dye based assay; format: functional; conditions: H37Rv ATCC 25618, 168 h
How it was run: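 H37Rv grown at 37 °C in 7H9 with 10% ADC, 0.5% glycerol and 0.02% tyloxapol. Compounds serially diluted in water, 0 to 10 µM, in triplicate. Culture adjusted to OD600 0.001 and incubated 7 days at 37 °C. Resazurin (0.05% w/v) added for 4-24 h and fluorescence read at 590 nm. MIC is the lowest concentration giving complete growth inhibition versus untreated. Rifampicin served as control.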

Klebsiella pneumoniae [24] = test: Antibacterial activity against Klebsiella pneumoniae isolate M320445 after 18 hrs by broth microdilution method; format: functional; conditions: isolate M320445, 18 h; how it was run: as §2
Staphylococcus aureus [25] = test: Antibacterial activity against vancomycin-resistant Staphylococcus aureus ATCC 700699 after 18 hrs by broth microdilution method; format: functional; conditions: ATCC 700699, 18 h; how it was run: as §2
Acinetobacter baumannii [26] = test: Antibacterial activity against Acinetobacter baumannii ATCC 19606 col10 after 18 hrs by broth microdilution method; format: functional; conditions: ATCC 19606 = CIP 70.34 = JCM 6841 col10, 18 h; how it was run: as §2
[27] = Selectivity index, ratio of CC50 for human HepG2 cells in presence of 1% FBS to MIC for Escherichia coli N11281; format: toxicity; conditions: read-out: Selectivity Index
Pseudomonas aeruginosa [28] = test: Antibacterial activity against Pseudomonas aeruginosa ATCC 27853 after 18 hrs by broth microdilution method; format: functional; conditions: ATCC 27853, 18 h; how it was run: as §2
[29] = Selectivity index, ratio of CC50 for human HepG2 cells in presence of 1% FBS to MIC for Escherichia coli N4149; format: toxicity; conditions: read-out: Selectivity Index
Staphylococcus aureus [30] = test: Antibacterial activity against vancomycin-intermediate Staphylococcus aureus ATCC 700698 after 18 hrs by broth microdilution method; format: functional; conditions: ATCC 700698, 18 h; how it was run: as §2

## Cc1cccc2c1-c1ccccc1[I+]2
[1]
  selectivity ratio: 1.2
[2]
  selectivity ratio: 0.07
[3]
  selectivity ratio: 0.14
Acinetobacter baumannii [4]
  MIC: 2.2 µM
[5]
  selectivity ratio: 1.2
[6]
  selectivity ratio: 19
Escherichia coli
  MIC: 18 µM
Pseudomonas aeruginosa [7]
  MIC: 1.1 µM
[8]
  selectivity ratio: 1.2
Acinetobacter baumannii [9]
  MIC: 0.57 µM
Enterococcus faecium
  MIC: 2.3 µM
[10]
  CC50 at 24 h: 2.6 µM
Pseudomonas aeruginosa [11]
  MIC: 2.3 µM
[12]
  selectivity ratio: 0.07
[13]
  selectivity ratio: 37
Pseudomonas aeruginosa [14]
  MIC: 4.5 µM
[15]
  selectivity ratio: 0.58
[16]
  selectivity ratio: 1.2
[17]
  selectivity ratio: > 0.04
Klebsiella pneumoniae [18]
  MIC: 18 µM
[19]
  selectivity ratio: 2.3
[20]
  selectivity ratio: 0.14
Staphylococcus aureus [21]
  MIC: 36 µM
[22]
  selectivity ratio: 2.3
[23]
  MIC: 0.14 µM
Klebsiella pneumoniae [24]
  MIC: 36 µM
Staphylococcus aureus [25]
  MIC: 36 µM
Acinetobacter baumannii [26]
  MIC: 2.3 µM
[27]
  selectivity ratio: 0.14
Pseudomonas aeruginosa [28]
  MIC: 18 µM
[29]
  selectivity ratio: > 0.04
Staphylococcus aureus [30]
  MIC: 36 µM

## N#Cc1ccc2c(c1)-c1ccccc1[I+]2
[1]
  selectivity ratio: 20
[2]
  selectivity ratio: 0.32
[3]
  selectivity ratio: 0.32
Acinetobacter baumannii [4]
  MIC: 71 µM
[5]
  selectivity ratio: 0.13
[6]
  selectivity ratio: 78
Escherichia coli
  MIC: 71 µM
Pseudomonas aeruginosa [7]
  MIC: 8.8 µM
[8]
  selectivity ratio: 0.32
Acinetobacter baumannii [9]
  MIC: 2.2 µM
Enterococcus faecium
  MIC: 1.1 µM
[10]
  CC50 at 24 h: 22.3 µM
Pseudomonas aeruginosa [11]
  MIC: 8.8 µM
[12]
  selectivity ratio: 20
[13]
  selectivity ratio: 531
Pseudomonas aeruginosa [14]
  MIC: 18 µM
[15]
  selectivity ratio: 0.13
[16]
  selectivity ratio: 2.5
[17]
  selectivity ratio: 0.32
Klebsiella pneumoniae [18]
  MIC: 35 µM
[19]
  selectivity ratio: 5.1
[20]
  selectivity ratio: 0.63
Staphylococcus aureus [21]
  MIC: 1.1 µM
[22]
  selectivity ratio: 2.5
[23]
  MIC: 0.29 µM
Klebsiella pneumoniae [24]
  MIC: 71 µM
Staphylococcus aureus [25]
  MIC: 8.8 µM
Acinetobacter baumannii [26]
  MIC: 2.2 µM
[27]
  selectivity ratio: 0.32
Pseudomonas aeruginosa [28]
  MIC: 71 µM
[29]
  selectivity ratio: > 0.32
Staphylococcus aureus [30]
  MIC: 8.8 µM

## Clc1ccc2c(c1)-c1ccccc1[I+]2
[1]
  selectivity ratio: 1.9
[2]
  selectivity ratio: 0.47
[3]
  selectivity ratio: 0.93
Acinetobacter baumannii [4]
  MIC: 8.7 µM
[5]
  selectivity ratio: 3.7
[6]
  selectivity ratio: 30
Escherichia coli
  MIC: 17 µM
Pseudomonas aeruginosa [7]
  MIC: 4.3 µM
[8]
  selectivity ratio: 1.9
Acinetobacter baumannii [9]
  MIC: 0.5 µM
Enterococcus faecium
  MIC: 8.7 µM
[10]
  CC50 at 24 h: 16.1 µM
Pseudomonas aeruginosa [11]
  MIC: 4.3 µM
[12]
  selectivity ratio: 7.5
[13]
  selectivity ratio: 194
Pseudomonas aeruginosa [14]
  MIC: 8.7 µM
[15]
  selectivity ratio: 1.9
[16]
  selectivity ratio: 3.7
[17]
  selectivity ratio: 0.93
Klebsiella pneumoniae [18]
  MIC: 8.7 µM
[19]
  selectivity ratio: 7.5
[20]
  selectivity ratio: 1.9
Staphylococcus aureus [21]
  MIC: 2.2 µM
[22]
  selectivity ratio: 3.7
[23]
  MIC: 0.54 µM
Klebsiella pneumoniae [24]
  MIC: 35 µM
Staphylococcus aureus [25]
  MIC: 4.3 µM
Acinetobacter baumannii [26]
  MIC: 2.2 µM
[27]
  selectivity ratio: 0.93
Pseudomonas aeruginosa [28]
  MIC: 8.7 µM
[29]
  selectivity ratio: 0.93
Staphylococcus aureus [30]
  MIC: 4.3 µM

## Fc1ccc2c(c1)[I+]c1ccccc1-2
[1]
  selectivity ratio: 2.6
[2]
  selectivity ratio: 0.16
[3]
  selectivity ratio: 0.08
Acinetobacter baumannii [4]
  MIC: 8.9 µM
[5]
  selectivity ratio: 2.6
[6]
  selectivity ratio: 20
Escherichia coli
  MIC: 18 µM
Pseudomonas aeruginosa [7]
  MIC: 1.1 µM
[8]
  selectivity ratio: 0.66
Acinetobacter baumannii [9]
  MIC: 0.56 µM
Enterococcus faecium
  MIC: 2.2 µM
[10]
  CC50 at 24 h: 5.9 µM
Pseudomonas aeruginosa [11]
  MIC: 2.2 µM
[12]
  selectivity ratio: 2.6
[13]
  selectivity ratio: 105
Pseudomonas aeruginosa [14]
  MIC: 8.9 µM
[15]
  selectivity ratio: 0.66
[16]
  selectivity ratio: 2.6
[17]
  selectivity ratio: 0.16
Klebsiella pneumoniae [18]
  MIC: 36 µM
[19]
  selectivity ratio: 5.3
[20]
  selectivity ratio: 0.16
Staphylococcus aureus [21]
  MIC: 2.2 µM
[22]
  selectivity ratio: 5.3
[23]
  MIC: 0.29 µM
Klebsiella pneumoniae [24]
  MIC: 36 µM
Staphylococcus aureus [25]
  MIC: 8.9 µM
Acinetobacter baumannii [26]
  MIC: 2.2 µM
[27]
  selectivity ratio: 0.08
Pseudomonas aeruginosa [28]
  MIC: 8.9 µM
[29]
  selectivity ratio: 0.08
Staphylococcus aureus [30]
  MIC: 8.9 µM
